Activity calls are given as the source filed them.
Legend:
Type in all cases: functional, organism-based
Conditions in all cases: dose 1-10 µM
[1] = tested on: Influenza B virus; assay: Antiviral activity against oseltamivir resistant Influenza B virus B/3449/18 (Yamagata) infected in MDCK cells assessed as reduction in plaque number at 1 to 10 uM pre-infected with cell for 1 hrs followed by compound addition and measured after 72 hrs by plaque reduction assay
In short: (§1)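 Confluent MDCK monolayers were inoculated at 37 °C for 1 h with virus suspension, either alone or with serial half-log sample dilutions (1, 3.16, 10), in duplicate. The inoculum was aspirated and replaced with serum-free test medium containing 2 µg/mL trypsin, 0.4% agar and the same sample concentrations. Plaques were counted and IC50 was derived by a four-parameter logistic fit (n = 3).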

[2] = tested on: Influenza B virus; assay: Antiviral activity against oseltamivir resistant Influenza B virus B/2791/18 (Victoria) infected in MDCK cells assessed as reduction in plaque number at 1 to 10 uM pre-infected with cell for 1 hrs followed by compound addition and measured after 72 hrs by plaque reduction assay; in short: as §1
[3] = tested on: Influenza A virus; assay: Antiviral activity against oseltamivir resistant Influenza A virus A/1519/19 (H1N1) infected in MDCK cells assessed as reduction in plaque number at 1 to 10 uM pre-infected with cell for 1 hrs followed by compound addition and measured after 72 hrs by plaque reduction assay; in short: as §1
[4] = tested on: Influenza A virus; assay: Antiviral activity against oseltamivir resistant Influenza A virus A/2588/19 (H3N2) infected in MDCK cells assessed as reduction in plaque number at 1 to 10 uM pre-infected with cell for 1 hrs followed by compound addition and measured after 72 hrs by plaque reduction assay; in short: as §1
[5] = tested on: Influenza A virus; assay: Antiviral activity against oseltamivir resistant Influenza A virus A/1690/19 (H1N1) infected in MDCK cells assessed as reduction in plaque number at 1 to 10 uM pre-infected with cell for 1 hrs followed by compound addition and measured after 72 hrs by plaque reduction assay; in short: as §1

Measured: Activity

CC(C)=CCCC1=C[C@H](c2c(O)cc3c(c2O)C(=O)C[C@@H](c2ccc(O)cc2O)O3)[C@@H](C(=O)c2ccc(O)cc2O)[C@H](c2ccc(O)cc2O)C1
active: [1] | [2] | [3] | [4] | [5]

CC(C)=CC[C@]12Oc3cc(O)c([C@H]4C=C(C)C[C@H](c5ccc(O)cc5O)[C@H]4C(=O)c4ccc(O)cc4O)c(O)c3C(=O)[C@@]1(O)Oc1cc(O)ccc12 [SANGGENON C]
active: [1] | [2] | [3] | [4] | [5]

Reference: ChEMBL document CHEMBL5226368, “1H NMR-Based Biochemometric Analysis of Morus alba Extracts toward a Multipotent Herbal Anti-Infective” (J Nat Prod, 2023)
